Compound activity from PubChem.
This is a sample that favours compounds with a hit; in the whole collection about 2.7% have one here.
Yeast growth inh = growth inhibitors of yeast BB579 in restrictive medium, primary screen, yeast lifespan-shortening project, S. cerevisiae; AID 804, 2007; OD615, 48 h; inhibition, % at 10 µM; actives 0.51% (n = 140,000);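 active means inhibition above a set limit, 3 SD over the mean compound inhibition, cut at about 44% in these data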
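System: DeaD yeast strain BB579; buffer or medium: CSMM-D dextrose restrictive medium; technique: OD at 615 nm; schedule: 4 h cell preincubation, 48 h compound exposure, 30 °C humidified; doses: single 10 µM dose; controls: amphotericin B 10 µg/mL, positive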
RAM network inh = inhibitors of the yeast RAM network, primary screen, dse1pr::URA3 reporter, 5-FOA selection | S. cerevisiae dse1pr::URA3 reporter, 5-FOA growth OD615, 2 d; analog-sensitive cbk1-as2 kinase mutant strain | actives 1.8% (n = 190,000) | inhibition, % at 50 µM | AID 868, 2007;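 active means inhibition above a set limit, 3 SD over mean compound inhibition, cut at about 8.4% in these data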;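 further: inhibition rescues growth on 5-FOA so higher OD means more RAM inhibition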
sdo1 growth = growth rescue of sdo1-depleted yeast, primary screen, S. cerevisiae, bone marrow failure model. AID 817, 2007. actives 0.21% (n = 140,000). S. cerevisiae sdo1-depleted JHY4D growth rescue, OD600 30 h; hits give high values; pdr5 snq2 efflux-pump mutant strain. z-score at 10 µM;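 active means z-score above 3 at both the 24 hr and the 30 hr optical density reads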
Yeast lifespan up = compounds extending yeast replicative lifespan, primary screen, S. cerevisiae, OD615 | inhibition of the nicotinamide effect, % at 10 µM | S. cerevisiae growth with nicotinamide; deaD strain in restrictive glucose medium | actives 0.68% (n = 130,000);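 active means inhibition above a set limit, placed 3 SD over the median of all compounds, cut at about 26% in these data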
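Material: Modified budding yeast, DeaD strain | Medium: Restrictive glucose medium | Probe or stimulus: 1.5 mM nicotinamide | Dosing: Single dose 10 µM compound, 0.25% DMSO | Times: 48 h at 30 °C | Technique: OD615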
RAM 5-FOA = 5-FOA growth of efflux-deficient control yeast, dose response, counter-screen for RAM network inhibitor project, S. cerevisiae, OD615. shares compounds with RAM network inh. S. cerevisiae efflux-deficient reporter strain, 5-FOA growth OD615, 2 days. max inhibition, %. 1,200 tested, under 10 active. AID 1305, 2008; call rule not given here
Hits are given with their value.

How did Cc1ccccc1OCCNc1cc(N2CCCCC2)ccc1[N+](=O)[O-] do in these assays?
Yeast growth inh: inactive; RAM network inh: 14; sdo1 growth: inactive; Yeast lifespan up: inactive; RAM 5-FOA: inactive

How did ClCc1nnc(-c2cc3c(s2)CCCC3)o1 do in these assays?
RAM network inh: inactive

How did O=C(CC12CC3CC(CC(C3)C1)C2)NC(=S)NCc1ccco1 do in these assays?
RAM network inh: 15; RAM 5-FOA: inactive

What do the screens show for `COc1ccc(Cl)cc1C(=O)NC(C)C`?
RAM network inh: inactive

How did CCOc1ccccc1NC(=O)c1ccccc1-c1nc(-c2ccccc2)no1 do in these assays?
Yeast growth inh: inactive; RAM network inh: 12; sdo1 growth: inactive; Yeast lifespan up: inactive; RAM 5-FOA: inactive

How did CC(=O)/C(=N/Nc1cccc(Cl)c1)Sc1nnc(C(O)c2ccccc2)n1-c1ccccc1 (stereo not given) do in these assays?
Yeast growth inh: inactive; RAM network inh: inactive; sdo1 growth: inactive; Yeast lifespan up: inactive

How did Cn1c(N=Nc2ccc(N3CCOCC3)cc2)[n+](C)c2ccccc21 do in these assays?
RAM network inh: 13; RAM 5-FOA: inactive

How did CCCCC(=O)O[C@H]1CC[C@H]2[C@@H]3CCc4cc(O)ccc4[C@H]3CC[C@]12C do in these assays?
Yeast growth inh: inactive; RAM network inh: 14; sdo1 growth: inactive; Yeast lifespan up: inactive; RAM 5-FOA: inactive

How did Clc1ccc(-c2nnc(CSc3nnc(-c4cccs4)o3)o2)cc1 do in these assays?
Yeast growth inh: inactive; RAM network inh: 13; sdo1 growth: inactive; Yeast lifespan up: inactive; RAM 5-FOA: inactive

What do the screens show for `Cc1ccc(NC(=O)COc2ccc(CCO)cc2-n2nc3ccccc3n2)cc1C`?
Yeast growth inh: inactive; RAM network inh: 12; sdo1 growth: inactive; Yeast lifespan up: inactive; RAM 5-FOA: inactive

How did O=C(Cc1ccccc1)Nc1ccc(NC(=O)c2cccs2)cc1Cl do in these assays?
RAM network inh: inactive

Results for COCCNC(=O)NC(=O)CN1CCN(C(c2ccccc2)c2ccccc2)CC1 ?
RAM network inh: inactive

Results for Cc1cccc(C)c1NC(=S)N1CCC(N(C)CC2CCCO2)CC1 (stereo not given) ?
Yeast growth inh: inactive; RAM network inh: inactive; sdo1 growth: inactive; Yeast lifespan up: inactive

What do the screens show for `CCOC(=O)C(=Cc1ccc(OCc2ccc([N+](=O)[O-])cc2)c(OC)c1)C(=O)OCC`?
Yeast growth inh: inactive; RAM network inh: 16; sdo1 growth: inactive; Yeast lifespan up: inactive; RAM 5-FOA: inactive

What do the screens show for `CC(C)CSC1=NSC2=NC(=O)/C(=C\c3cccs3)C(=N)N12`?
Yeast growth inh: inactive; RAM network inh: inactive; sdo1 growth: inactive; Yeast lifespan up: inactive

What do the screens show for `Cc1noc(NS(=O)(=O)c2ccc(N/C=C\C(=O)c3cccs3)cc2)c1C`?
RAM network inh: 12; RAM 5-FOA: inactive

Results for O=C(CSc1ccc2nnc(CCNC(=O)c3ccccc3)n2n1)Nc1ccccc1F ?
RAM network inh: inactive

Results for CCCc1cc(=O)[nH]c(SCC(=O)NN(c2ccccc2)c2ccccc2)n1 ?
RAM network inh: inactive

How did OC(COC(c1ccc(Cl)cc1)c1ccc(Cl)cc1)CN1CCN(c2ccccn2)CC1 (stereo not given) do in these assays?
Yeast growth inh: inactive; RAM network inh: inactive; sdo1 growth: inactive; Yeast lifespan up: inactive

How did Cc1ccc(SCCNC(=O)c2ccc(C)c(S(=O)(=O)Nc3ccccc3C)c2)cc1 do in these assays?
Yeast growth inh: inactive; RAM network inh: 17; sdo1 growth: inactive; Yeast lifespan up: inactive; RAM 5-FOA: inactive

Results for O=C(c1cccc(Cl)c1)N1CCCC(c2ccc(Cl)cc2)=N1 ?
Yeast growth inh: inactive; RAM network inh: 17; sdo1 growth: inactive; Yeast lifespan up: inactive; RAM 5-FOA: inactive

How did CCCCSc1nc(SCC(=O)NCc2ccco2)c2c3c(sc2n1)COC(C)(CC)C3 (stereo not given) do in these assays?
Yeast growth inh: inactive; RAM network inh: 14; sdo1 growth: inactive; Yeast lifespan up: inactive; RAM 5-FOA: inactive

How did COc1ccccc1-n1cc(C(=O)N2CCCC(CO)(Cc3ccccc3C)C2)cn1 (stereo not given) do in these assays?
RAM network inh: inactive

How did O=[N+]([O-])c1c(NCCO)cc(N2CCC3(CC2)OCCO3)c2nonc12 do in these assays?
Yeast growth inh: inactive; RAM network inh: inactive; sdo1 growth: inactive; Yeast lifespan up: inactive

How did COc1ccc([N+](=O)[O-])cc1NC(=O)CSc1ncccn1 do in these assays?
RAM network inh: inactive

What do the screens show for `Cc1ccc(S(=O)(=O)N(CC(=O)Nc2ccccc2C(=O)O)c2cccc(Cl)c2C)cc1`?
Yeast growth inh: inactive; RAM network inh: 14; sdo1 growth: inactive; Yeast lifespan up: inactive; RAM 5-FOA: inactive

Results for COc1cccc(OCCNc2cc(N3CCOCC3)ccc2[N+](=O)[O-])c1 ?
Yeast growth inh: inactive; RAM network inh: 12; sdo1 growth: inactive; Yeast lifespan up: inactive; RAM 5-FOA: inactive

What do the screens show for `CC(C)(C)c1ccc(CN2C(=O)CSC2=O)cc1`?
RAM network inh: inactive

How did COc1ccc(NC2=C(Cl)C(=O)N(CCc3ccccc3)C2=O)c(OC)c1 do in these assays?
Yeast growth inh: inactive; RAM network inh: 16; sdo1 growth: inactive; Yeast lifespan up: inactive; RAM 5-FOA: inactive

What do the screens show for `CCOC(=O)C1(Cc2cccc(Cl)c2)CCCN(C(=O)C2CC2)C1` (stereo not given)?
RAM network inh: inactive

How did CCCSc1nc(SCC(=O)NCc2ccccc2)c2c3c(sc2n1)COC(C)(CC)C3 (stereo not given) do in these assays?
Yeast growth inh: inactive; RAM network inh: 12; sdo1 growth: inactive; Yeast lifespan up: inactive; RAM 5-FOA: inactive

How did O=C(CSc1nnc(-c2ccco2)o1)c1ccc(O)cc1O do in these assays?
RAM network inh: inactive

What do the screens show for `CCCCNCc1cc(OCC)c(OCC)cc1Br`?
RAM network inh: inactive

Results for CCCCCOP(=O)(OCCCCC)C1(NS(=O)(=O)c2ccccc2)C=CC(=O)c2ccccc21 (stereo not given) ?
Yeast growth inh: inactive; RAM network inh: 12; sdo1 growth: inactive; Yeast lifespan up: inactive; RAM 5-FOA: inactive

Results for Cc1ccc(S(=O)(=O)N2CCOCC2)cc1C(=O)Nc1ccc(S(=O)(=O)Nc2nccs2)cc1 ?
RAM network inh: inactive

Results for Fc1ccc(CSc2nnc(Cc3sc(-c4ccccc4)nc3-c3ccccc3)o2)cc1 ?
Yeast growth inh: inactive; RAM network inh: 22; sdo1 growth: inactive; Yeast lifespan up: inactive; RAM 5-FOA: inactive
